From ChEMBL document CHEMBL4513216, “Probing the Open Global Health Chemical Diversity Library for Multistage-Active Starting Points for Next-Generation Antimalarials” (ACS Infect Dis, 2020)

Test: Toxicity liver stage against HepG2, at 10uM
Type: cell-based
Set-up: test concentration 10 uM, cell line HepG2-A16-CD81EGFP
Settings: human, HepG2-A16-CD81EGFP cells; read-out: INHIBITION
In short: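 Uninfected HepG2-A16-CD81EGFP cells, 3 × 10^3 per well, 1536-well, plated on prespotted compound at 10 μM final, parasite-free screening media added to match infected plates; puromycin 10 μM positive, DMSO 0.5% negative; run in parallel with 48 h PbLuc assay at 37 °C, 5% CO2; viability by CellTiter-Glo luminescence, normalized to controls.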

Point of comparison: `O=C(c1cn(-c2ccccc2Cl)nn1)N1CCSCC1`, cytotoxicity at 10 µM 8.24%. Against it:
- Cn1c2c(c(=O)c3ccccc31)CCC(C)(C)O2 — lower, 2.76%
- Cc1cccc(-c2noc([C@@H]3C[C@@H](O)CN3CC3CCCCC3)n2)c1 — lower, 6.41%
- CCN1C(=O)COC[C@@H]1[C@H](O)c1ccc(NC(=O)COC)cc1 — lower, 1.73%
- FC(F)(F)Oc1ccc(-c2c[nH]c([C@@H]3COCCN3)n2)cc1 — lower, -8.64%
- COc1ccc(S(=O)(=O)N2CCOC[C@H](Oc3cnccn3)C2)cc1 — higher, 10.4%
- CC(C)c1ccc(-n2ncc(C(=O)N(C)C3CCN(C)CC3)c2N)cc1 — lower, -6.57%
- COc1ccccc1NC(=O)Cn1c(=O)nc(N)c2cc(C)sc21 — lower, 3.45%
- CCS(=O)(=O)NCCNc1cc(-n2cccc2)ncn1 — lower, -3.5%
- O=C(Cc1ccc(Br)cc1)N1CC(S(=O)(=O)C2CCCCC2)C1 — lower, -1.13%
- CCN1C(=O)C[C@@H]2[C@@H]1CCN2S(=O)(=O)c1cccc(C)c1 — lower, 1.29%
- O=C(Cc1cccs1)NCC1COCc2c(-c3ccoc3)nnn2C1 (configuration not stated) — higher, 19%
- COc1ncccc1CN1CC[C@H]2O[C@@H](c3nnc(C)o3)CC[C@H]21 — higher, 9.6%
- Cc1cccc(CN2CC3C[C@]3(NC(=O)c3ccco3)C2)n1 (some centres not stated) — lower, -142%
- CN1CCN(c2ncnc3c2CCN(Cc2nccn2C)CC3)CC1 — lower, -130%
- Cc1ncnc2c1CCN(C(=O)c1cnccn1)CC2 — lower, -5.19%
- Cc1ccc(CC(=O)N2CCn3cc(Cn4cncn4)nc3C2)cc1 — lower, -138%
- COC(=O)C(C)NC(=O)CSCc1nc(O)c2cc(C(C)C)sc2n1 (configuration not stated) — higher, 10.2%
- CCCc1nc(Nc2cccc(C(N)=O)c2)c2c(n1)c(C)nn2CC — lower, 3.31%
- COc1cccc(Cn2cc(N3C(=O)CCC3=O)cn2)c1 — lower, -2.75%
- O=S(=O)(c1cccs1)N1CCCC(c2nccs2)C1 (configuration not stated) — lower, -15%
- Cc1nn(C)c(C)c1-c1cnc(C2CCCN(C)C2)cn1 (configuration not stated) — lower, -8.8%
- O=C(Cc1ccon1)N1CCc2cc(Br)sc2C1 — lower, 1.69%
- c1nc2c(c(N3CCOC(Cn4cncn4)C3)n1)CCC2 (configuration not stated) — higher, 14.5%
- O=C(NC1CC1)N(CCc1ccccc1)C1CCOC1 (configuration not stated) — lower, -1.41%
- COc1ccccc1C(C)NC(=O)N1CCN(Cc2ccc(Br)s2)CC1 (configuration not stated) — higher, 10.5%
- CCOc1ccccc1NC(=O)NCc1ccoc1 — lower, -0.335%
- Cc1cccc(-c2ccc(C(=O)N3CCSCC3)c(=O)[nH]2)c1 — lower, 6.99%
- Cn1cc(CNC2CCCOc3c2ccc2ccccc32)cn1 (configuration not stated) — lower, 5.7%
- OC1(CNc2ccc(Br)cn2)CCC1 — lower, 6.59%
- CC(C)c1cc(NC(=O)Cn2cnc3ccccc3c2=O)[nH]n1 — lower, -168%
- CCc1cc(=O)[nH]c(-c2ccc(NC(CO)CC(C)C)nc2)n1 (configuration not stated) — lower, -146%
- O=C(NCCCn1ccccc1=O)c1cnc(-c2ccsc2)s1 — lower, 0.956%
- CCc1nc(CC)n(CC(=O)N(C)CC(F)(F)F)n1 — lower, 2.19%
- CC(CNC(=O)c1cccnc1)Oc1ccc(F)cc1 (configuration not stated) — lower, -6.98%
- CC(c1ccc(S(C)(=O)=O)cc1)N(C)C(=O)c1ccccc1I (configuration not stated) — higher, 11.1%
- COc1ccc(CN(C(=O)C(C)C)c2cnn(C)c2)c(OC)c1 — lower, 3.2%
- O=C(c1cc(C2CC2)[nH]n1)N1CCCN(c2nccs2)CC1 — lower, 6.37%
- Cc1c(Br)cccc1C(=O)NCc1cnn(C)c1 — lower, 3.15%
- Fc1cc(CN2CCOC3(CCOCC3)C2)ccc1Cl — lower, -4.57%
- CN(C(=O)COc1ccc(-c2noc(C3CCCO3)n2)cc1)C1CC1 (configuration not stated) — lower, -6.79%
- Cc1ccc(C(=O)NCc2ccccc2S(=O)(=O)N(C)CCO)cc1F — lower, -3.04%
- Cc1nc(C)n(CC2CCCN(CCCS(=O)(=O)N(C)C)C2)n1 (configuration not stated) — lower, -3.15%
- CN(C)C(=O)Cn1cc(C(=O)NCCc2ccc(Cl)cc2Cl)nn1 — lower, -2.35%
- COc1ccnc(NC(=O)c2cscc2C)c1 — lower, -16%
- Cc1ccc(C(=O)NC(CN2CCCC2)c2ccccc2)c(=O)[nH]1 (configuration not stated) — lower, -2.32%
- O=C(Cn1cc(C2CC2)nn1)NC(c1ccc(Cl)cc1)C1CC1 (configuration not stated) — lower, 2.16%
- O=C(CN1CCS(=O)(=O)CC1)NCc1ccccc1F — lower, 6.32%
- CCc1nsc(N2CCN(C(=O)c3ccnc(N(C)C)c3)CC2)n1 — lower, -2.48%
- CS(=O)(=O)NCCCSCc1cccc2cccnc12 — lower, 3.53%
- Cc1ccc(C)c(OCC(O)Cn2ncc3cnn(C)c(=O)c32)c1 (configuration not stated) — lower, 4.45%
- CCc1cccc(OCC(=O)NC(C)c2nnc3n2CCC3)c1 (configuration not stated) — lower, -3.78%
- Cc1ccc(S(C)(=O)=O)cc1C(=O)NS(=O)(=O)c1cccs1 — lower, 0.532%
- CC1CCN(C(=O)CSCc2noc(C(C)C)n2)CC1 — lower, 1.4%
- CC(C)Cc1nc(CSCC(=O)N2CCC(C)CC2)no1 — lower, 2.25%
- Cc1cc(NCc2csc(-c3ccco3)n2)ccc1C(N)=O — higher, 20.3%
- CCS(=O)(=O)c1ccc(NCc2csc(C(C)C)n2)cc1 — higher, 8.73%
- CNC(=O)C(C)CN(C)C(=O)Nc1ccc(Cl)cc1-n1cccc1 (configuration not stated) — higher, 16.9%
- CCCN1CCCCC1C(=O)Nc1ccc(-c2nnc[nH]2)cc1 (configuration not stated) — lower, 4.64%
- Cc1ccc(CNC(=O)N(Cc2ccccc2F)C2CC2)cn1 — lower, 0.0194%
- CC(=O)Nc1cc(C(=O)N2CCOCC2c2ccc(C)o2)ccc1F (configuration not stated) — lower, -3.08%
- CCOCCOC(C)C(=O)NCc1cn2cc(Br)ccc2n1 (configuration not stated) — lower, -6.83%
- CCC[C@H]1CN(S(=O)(=O)c2c(C)noc2C)C[C@@H]1N — lower, -0.288%
- Cc1ccccc1C1(O)CCN(C(=O)CCc2cn3ccccc3n2)C1 (configuration not stated) — lower, -3.18%
- CCOc1ccccc1-n1c(C2CCC2)n[nH]c1=O — lower, 4.18%
- CS(=O)(=O)NCC1(O)CCCN(C(=O)CCn2cc(Cl)cn2)CC1 (configuration not stated) — lower, -144%
- N[C@H]1CN(S(=O)(=O)Cc2ccccc2)C[C@@H]1C1CC1 — lower, -133%
- OC1(CNCCc2nc(Cc3ccccc3)no2)CNCCOC1 (configuration not stated) — lower, 4.43%
- CCC[C@H]1CN(S(C)(=O)=O)C[C@@H]1NC(=O)Cc1ccc(OC)cc1 — lower, 1.85%
- CCN(CC)CCC(=O)NCc1cc2n(n1)CCN(C(=O)N(C)C)C2 — lower, -6.72%
- O=C(c1cn(-c2ccccc2)nn1)N1CCOCC(O)C1 (configuration not stated) — lower, 2.35%
- O=c1cc(N2CCc3ccccc3C2)cnn1CCC1CCOC1 (configuration not stated) — lower, -1.19%
- CN(Cc1cc2cc(F)ccc2[nH]1)C(=O)C1CC(=O)N(C2CC2)C1 (configuration not stated) — lower, 0.0448%
- O=C1CCCCCN1Cc1nc(C2(c3ccc(F)cc3)CCOC2)no1 (configuration not stated) — higher, 21.1%
- Cc1ccc(NC2CCCN(CCc3ccccc3)C2)nn1 (configuration not stated) — higher, 11.7%
- CN1CCCC(CCC(=O)NCCc2nnc(N)s2)C1 (configuration not stated) — lower, -146%
- Cc1ccc(C(CNC(=O)c2cc(CC(C)C)nn2C)N(C)C)cc1 (configuration not stated) — lower, -3.34%
- C=C(C)COc1cccc(C(=O)N(CC)Cc2nc(COC)no2)c1 — lower, -18%
- Cc1cc(CNc2ccc(-c3nc(C4CC4)no3)cn2)no1 — lower, 2.55%
- COc1cccc(-c2noc(-c3ccc(NCC(C)O)nc3)n2)c1OC (configuration not stated) — lower, -5.82%
- Cc1cc(C(=O)N2CC[C@H](N3CCN(C)CC3)[C@H](CCCO)C2)n(C)n1 — lower, -12.4%
- CNc1nc(C(=O)NCc2cccnc2N(C)C)cs1 — lower, -7.57%
- COCCCN(C)c1nc(-c2ccncc2)nc2c1CCN(C(C)=O)C2 — lower, -1.16%
- OC1(CNCc2csc(-c3ncccn3)n2)CCCNC1 (configuration not stated) — lower, -10.7%
- COc1ccc(NC(=O)CCC2CCCN(Cc3ncon3)C2)cc1Cl (configuration not stated) — lower, -6.12%
- CNC(=O)c1ccc(C2CN(C(=O)COC)CCO2)nc1 (configuration not stated) — lower, 3.25%
- Cc1noc(C(C)C)c1C(=O)NCc1ccc2c(c1)OCCO2 — lower, 3.24%
- CCn1c(C(=O)N2CCCN(CC(N)=O)CC2)cc2ccccc21 — lower, -4.77%
- Cc1nc(CN2CCN(C(=O)NC(C)Cn3ccnc3)CC2)cs1 (configuration not stated) — lower, -5.28%
- Cc1ccc(-c2nc(CNC(C)Cn3cccn3)cs2)o1 (configuration not stated) — lower, -7.82%
- COCCC(C)NC(=O)c1cc(Br)c2c(c1)OCCO2 (configuration not stated) — lower, -13.4%
- CNC(=O)N1CCC(NC(=O)c2cnn(C)c2)CC1 — lower, -1.35%
- O=C(NCCc1ccccc1)NCC(O)c1cccc(F)c1 (configuration not stated) — lower, -7.24%
- CC(NC(=O)COCC(F)(F)F)c1nnc2n1CCCCC2 (configuration not stated) — lower, -12.3%
- CCN(Cc1cccc2c1OCO2)C(=O)NCc1ccccn1 — lower, 1.48%
- CCCc1nc(CN2CCN(C(C)c3nc(C4CC4)no3)CC2)no1 (configuration not stated) — lower, -8.14%
- Cc1nc(CN2CCCN(C(=O)c3sccc3C#N)CC2)cs1 — lower, -7.98%
- Cc1nc(CN(C)CC2CCCN2c2cccnn2)oc1C (configuration not stated) — lower, -4.25%
- CCS(=O)(=O)c1ccccc1N1CCC(NC(=O)NC2CCCC2)CC1 — lower, -16%
- CC(C)N1CC(C(=O)NCc2ccnc(-n3cccn3)c2)CC1=O (configuration not stated) — lower, -2.5%
- CCOC(=O)CSc1nnc(C(N)CC(C)C)o1 (configuration not stated) — lower, -8.32%
- O=C1COC2(CCN(Cc3ccncc3)CC2)CN1c1ccccc1 — lower, -126%
- COc1ccc2c(c1)C1(CCN(Cc3cccnc3)CC1)N(C)CC2 — lower, -161%
- Cc1cccc(-c2c[nH]c(C3CCCN3)n2)c1 (configuration not stated) — lower, -11.4%
- CCS(=O)(=O)N1CCOC2(CCCN(Cc3ccccn3)C2)C1 (configuration not stated) — lower, 5.86%
- O=C(O)c1cc2c(nc1-c1ccncc1)CCN(C1CCOC1)CC2 (configuration not stated) — higher, 9.34%
- Cc1cccc(CN2CCc3ncnc(C4CC4)c3CC2)n1 — lower, -158%
- O=C([C@@H]1C[C@@H]2CCN(C3CCOCC3)C[C@H]2O1)N1CCOCC1 — lower, 0.763%
- Cn1cc(-c2nc3c(cc2C(=O)O)CCN(C(=O)C2CC2)CC3)cn1 — higher, 17.9%
- CCn1ncc2c1CN(C(=O)Cc1cccs1)CC2COC (configuration not stated) — lower, 4.7%
- O=c1occ(CN2CCCCCC2)c(O)c1CN1CCOCC1 — lower, -8.2%
- Cc1ccc(NC(=O)N2C[C@@H]3CC[C@H]2CN(Cc2cscn2)C3)cc1 — lower, -7.47%
